{"source": "ChEMBL document CHEMBL1687823", "about": "“PA-824 exhibits time-dependent activity in a murine model of tuberculosis” (Antimicrob Agents Chemother, 2011)", "key": {"[1]": {"test_system": "Mycobacterium tuberculosis", "test": "Antitubercular activity against Mycobacterium tuberculosis H37Rv infected in po dosed BALB/c mouse assessed as reduction in log10 CFU count by single dose study", "format": "functional, organism-based"}, "[2]": {"test": "Elimination half life in BALB/c mouse up to 1456 mg/kg, po administered as single dose", "format": "ADME, organism-based", "design": "route oral", "conditions": "in vivo, read-out: beta t1/2 (converted)", "procedure,_shortened": "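Uninfected 6-week female BALB/c mice received single oral gavage doses of 3–1,458 mg/kg as a cyclodextrin-micelle suspension. Three mice per time point were bled by cardiac puncture under isoflurane at 0.5–120 h. Serum levels were measured by validated HPLC-UV (standards 0.20–50 µg/ml).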"}, "[3]": {"test_system": "Mycobacterium tuberculosis", "test": "Antitubercular activity against Mycobacterium tuberculosis H37Rv infected in BALB/c mouse assessed as reduction in log10 CFU count at 96 mg/kg, po bid", "format": "functional", "procedure,_shortened": "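Female 6-week BALB/c mice were aerosol-infected with log-phase H37Rv, aiming to implant ~3.5 log10 CFU. Treatment began 14 days later: gavage of cyclodextrin-micelle suspension for 24 consecutive days, total 0–4,608 mg/kg split into 3–48 equal doses, 3 mice per group. Lungs harvested 4 days after last dose and plated on selective OADC-7H11. CFU transformed as log10(x+1).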"}, "[4]": {"test_system": "Mycobacterium tuberculosis", "test": "fT>MIC for >= 1 log reduction in CFU count in Mycobacterium tuberculosis H37Rv in using simulated dose of at 400 mg assessed as time during compound concentration exceeds MIC of 0.03125 ug/ml assuming 10% unbound compound concentration by one compartment human pharmacokinetic model", "format": "functional", "procedure,_shortened": "(§1)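 A one-compartment PK model was fitted to human data to get median parameters. It simulated steady-state total and free concentrations for 100, 200 or 400 mg once daily, assuming 5, 7, 10 or 15% unbound drug. Free T>MIC was computed against MICs of 0.03125–0.25 µg/ml and compared with the mouse-derived T>MIC target for 1-log10 kill.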"}, "[5]": {"test_system": "Mycobacterium tuberculosis", "test": "fT>MIC for >= 1 log reduction in CFU count in Mycobacterium tuberculosis H37Rv in using simulated dose of at 100 mg assessed as time during compound concentration exceeds MIC of 0.03125 ug/ml assuming 15% unbound compound concentration by one compartment human pharmacokinetic model", "format": "functional", "procedure,_shortened": "as §1"}, "[6]": {"test_system": "Mycobacterium tuberculosis", "test": "fT>MIC for >= 1 log reduction in CFU count in Mycobacterium tuberculosis H37Rv in using simulated dose of at 400 mg assessed as time during compound concentration exceeds MIC of 0.03125 ug/ml assuming 15% unbound compound concentration by one compartment human pharmacokinetic model", "format": "functional", "procedure,_shortened": "as §1"}, "[7]": {"test_system": "Mycobacterium tuberculosis", "test": "fT>MIC for >= 1 log reduction in CFU count in Mycobacterium tuberculosis H37Rv in using simulated dose of at 200 mg assessed as time during compound concentration exceeds MIC of 0.06250 ug/ml assuming 5% unbound compound concentration by one compartment human pharmacokinetic model", "format": "functional", "procedure,_shortened": "as §1"}, "[8]": {"test_system": "Mycobacterium tuberculosis", "test": "fT>MIC for >= 1 log reduction in CFU count in Mycobacterium tuberculosis H37Rv in using simulated dose of at 200 mg assessed as time during compound concentration exceeds MIC of 0.06250 ug/ml assuming 7% unbound compound concentration by one compartment human pharmacokinetic model", "format": "functional", "procedure,_shortened": "as §1"}, "[9]": {"test_system": "Mycobacterium tuberculosis", "test": "fT>MIC for >= 1 log reduction in CFU count in Mycobacterium tuberculosis H37Rv in using simulated dose of at 400 mg assessed as time during compound concentration exceeds MIC of 0.06250 ug/ml assuming 7% unbound compound concentration by one compartment human pharmacokinetic model", "format": "functional", "procedure,_shortened": "(§2)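 Human steady-state simulation: one-compartment PK model fitted to patient data, chosen by AIC. Median PK parameters used to simulate total and free concentrations, assuming 5, 7, 10 or 15% unbound, for 100, 200 and 400 mg once daily. Free levels compared with MICs of 0.03125 to 0.25 µg/ml to give %T>MIC; T>MIC is the cumulative percentage of the dosing interval above MIC.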"}, "[10]": {"test_system": "Mycobacterium tuberculosis", "test": "fT>MIC for >= 1 log reduction in CFU count in Mycobacterium tuberculosis H37Rv in using simulated dose of at 100 mg assessed as time during compound concentration exceeds MIC of 0.06250 ug/ml assuming 10% unbound compound concentration by one compartment human pharmacokinetic model", "format": "functional", "procedure,_shortened": "as §1"}, "[11]": {"test_system": "Mycobacterium tuberculosis", "test": "fT>MIC for >= 1 log reduction in CFU count in Mycobacterium tuberculosis H37Rv in using simulated dose of at 400 mg assessed as time during compound concentration exceeds MIC of 0.06250 ug/ml assuming 10% unbound compound concentration by one compartment human pharmacokinetic model", "format": "functional", "procedure,_shortened": "as §1"}, "[12]": {"test_system": "Mycobacterium tuberculosis", "test": "fT>MIC for >= 1 log reduction in CFU count in Mycobacterium tuberculosis H37Rv in using simulated dose of at 100 mg assessed as time during compound concentration exceeds MIC of 0.12500 ug/ml assuming 5% unbound compound concentration by one compartment human pharmacokinetic model", "format": "functional", "procedure,_shortened": "as §1"}, "[13]": {"test_system": "Mycobacterium tuberculosis", "test": "fT>MIC for >= 1 log reduction in CFU count in Mycobacterium tuberculosis H37Rv in using simulated dose of at 100 mg assessed as time during compound concentration exceeds MIC of 0.12500 ug/ml assuming 7% unbound compound concentration by one compartment human pharmacokinetic model", "format": "functional", "procedure,_shortened": "as §1"}, "[14]": {"test_system": "Mycobacterium tuberculosis", "test": "fT>MIC for >= 1 log reduction in CFU count in Mycobacterium tuberculosis H37Rv in using simulated dose of at 100 mg assessed as time during compound concentration exceeds MIC of 0.12500 ug/ml assuming 10% unbound compound concentration by one compartment human pharmacokinetic model", "format": "functional", "procedure,_shortened": "as §1"}, "[15]": {"test_system": "Mycobacterium tuberculosis", "test": "fT>MIC for >= 1 log reduction in CFU count in Mycobacterium tuberculosis H37Rv in using simulated dose of at 200 mg assessed as time during compound concentration exceeds MIC of 0.12500 ug/ml assuming 10% unbound compound concentration by one compartment human pharmacokinetic model", "format": "functional", "procedure,_shortened": "as §1"}, "[16]": {"test_system": "Mycobacterium tuberculosis", "test": "fT>MIC for >= 1 log reduction in CFU count in Mycobacterium tuberculosis H37Rv in using simulated dose of at 200 mg assessed as time during compound concentration exceeds MIC of 0.25000 ug/ml assuming 5% unbound compound concentration by one compartment human pharmacokinetic model", "format": "functional", "procedure,_shortened": "as §1"}, "[17]": {"test_system": "Mycobacterium tuberculosis", "test": "fT>MIC for >= 1 log reduction in CFU count in Mycobacterium tuberculosis H37Rv in using simulated dose of at 400 mg assessed as time during compound concentration exceeds MIC of 0.25000 ug/ml assuming 5% unbound compound concentration by one compartment human pharmacokinetic model", "format": "functional", "procedure,_shortened": "as §2"}, "[18]": {"test_system": "Mycobacterium tuberculosis", "test": "fT>MIC for >= 1 log reduction in CFU count in Mycobacterium tuberculosis H37Rv in using simulated dose of at 100 mg assessed as time during compound concentration exceeds MIC of 0.25000 ug/ml assuming 7% unbound compound concentration by one compartment human pharmacokinetic model", "format": "functional", "procedure,_shortened": "as §1"}, "[19]": {"test_system": "Mycobacterium tuberculosis", "test": "fT>MIC for >= 1 log reduction in CFU count in Mycobacterium tuberculosis H37Rv in using simulated dose of at 100 mg assessed as time during compound concentration exceeds MIC of 0.25000 ug/ml assuming 10% unbound compound concentration by one compartment human pharmacokinetic model", "format": "functional", "procedure,_shortened": "as §1"}, "[20]": {"test": "Cmax in mouse at 100 or 50 mg/kg, po administered as single dose", "format": "ADME, organism-based", "design": "dose 50 mg/kg, route oral", "conditions": "in vivo"}}, "data": [{"molecule": "O=[N+]([O-])c1cn2c(n1)OC[C@@H](OCc1ccc(OC(F)(F)F)cc1)C2", "note": "[PRETOMANID]", "values": [{"measurement": "Activity", "setting": "[1]", "value": "Dose-dependent effect"}, {"measurement": "half-life", "setting": "[2]", "value": 4, "unit": "h"}, {"measurement": "log10cfu", "setting": "[3]", "value": 2.4}, {"measurement": "fT>MIC", "setting": "[4]", "value": 100, "unit": "%"}, {"measurement": "fT>MIC", "setting": "[5]", "value": 100, "unit": "%"}, {"measurement": "fT>MIC", "setting": "[6]", "value": 100, "unit": "%"}, {"measurement": "fT>MIC", "setting": "[7]", "value": 46, "unit": "%"}, {"measurement": "fT>MIC", "setting": "[8]", "value": 67, "unit": "%"}, {"measurement": "fT>MIC", "setting": "[9]", "value": 100, "unit": "%"}, {"measurement": "fT>MIC", "setting": "[10]", "value": 46, "unit": "%"}, {"measurement": "fT>MIC", "setting": "[11]", "value": 100, "unit": "%"}, {"measurement": "fT>MIC", "setting": "[12]", "value": 0, "unit": "%"}, {"measurement": "fT>MIC", "setting": "[13]", "value": 0, "unit": "%"}, {"measurement": "fT>MIC", "setting": "[14]", "value": 0, "unit": "%"}, {"measurement": "fT>MIC", "setting": "[15]", "value": 46, "unit": "%"}, {"measurement": "fT>MIC", "setting": "[16]", "value": 0, "unit": "%"}, {"measurement": "fT>MIC", "setting": "[17]", "value": 0, "unit": "%"}, {"measurement": "fT>MIC", "setting": "[18]", "value": 0, "unit": "%"}, {"measurement": "fT>MIC", "setting": "[19]", "value": 0, "unit": "%"}, {"measurement": "Cmax", "setting": "[20]", "value": 3800, "unit": "ng/mL"}]}]}
